# ChEMBL document CHEMBL1212800, “Influence of alpha-1 glycoprotein acid concentrations and variants on atazanavir pharmacokinetics in HIV-infected patients included in the ANRS 107 trial” (Antimicrob Agents Chemother, 2010)
# How the values were obtained:
# Albumin = Albumin (Homo sapiens, UniProt P02768); test: Binding affinity to human serum albumin; format: ADME; conditions: isolated protein
# Procedure, shortened: (§1)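 In vitro binding: alpha-1 glycoprotein acid or serum albumin solutions in pH 7.4 phosphate-buffered saline with added atazanavir. Bound and unbound drug separated by ultrafiltration of 500-µl samples (30,000 Da cutoff membrane), 2 h at 30°C. Ultrafiltrate drug measured by HPLC-UV at 220 nm (C18 column, liquid-liquid extraction, internal standard). Unbound fraction taken as unbound/total concentration. Binding profiled as bound versus unbound concentration.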
# [1] = Binding affinity to human alpha-1-glycoprotein acid; format: ADME; procedure, shortened: as §1
# [2] = Apparent oral clearance in human by one-compartment model; format: ADME, organism-based; conditions: in vivo
# Procedure, shortened: (§2)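 HIV-infected patients (ANRS 107) on atazanavir plus ritonavir plus tenofovir plus optimized background. Week-6 predose plasma trough samples; 10-patient substudy also sampled at 1, 2, 3, 5, 8 and 24 h postdose. Plasma held at −20°C, assayed by LC-MS/MS (LOQ 1 ng/ml). Population analysis used a one-compartment model with first-order absorption and elimination, exponential interindividual variability and proportional residual error.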
# [3] = Apparent oral clearance in human by covariate model; format: ADME, organism-based; conditions: in vivo; procedure, shortened: as §2
# [4] = Apparent volume of distribution with respect to the bioavailability in human by one-comparment model; format: ADME, organism-based; conditions: in vivo, read-out: Vc/F; procedure, shortened: as §2
# [5] = Apparent volume of distribution with respect to the bioavailability in human by covariate model; format: ADME, organism-based; conditions: in vivo, read-out: Vc/F; procedure, shortened: as §2
# Homo sapiens [6] = organism: Homo sapiens; test: Absorption rate constant in human by one-compartment model; format: ADME, organism-based; conditions: in vivo; procedure, shortened: as §2
# Homo sapiens [7] = organism: Homo sapiens; test: Absorption rate constant in human by covariate model; format: ADME, organism-based; conditions: in vivo; procedure, shortened: as §2
# [8] = Half life in patient with elevated alpha-1- glycoprotein acid level by covariate model; format: ADME, organism-based; conditions: human, in vivo; procedure, shortened: as §2
# [9] = Half life in patient with elevated alpha-1- glycoprotein acid level by one-compartment model; format: ADME, organism-based; conditions: human, in vivo; procedure, shortened: as §2
# [10] = AUC in patient with elevated alpha-1- glycoprotein acid level by covariate model; format: ADME, organism-based; conditions: human, in vivo; procedure, shortened: as §2
# [11] = AUC in patient with elevated alpha-1- glycoprotein acid level by one-compartment model; format: ADME, organism-based; conditions: human, in vivo; procedure, shortened: as §2
# [12] = Half life in patient with => 40 IU/liter ALAT level by covariate model; format: ADME, organism-based; conditions: human, in vivo; procedure, shortened: as §2
# [13] = Half life in patient with => 40 IU/liter ALAT level by one-compartment model; format: ADME, organism-based; conditions: human, in vivo; procedure, shortened: as §2
# [14] = AUC in patient with => 40 IU/liter ALAT level by covariate model; format: ADME, organism-based; conditions: human, in vivo; procedure, shortened: as §2
# [15] = AUC in patient with => 40 IU/liter ALAT level by one-compartment model; format: ADME, organism-based; conditions: human, in vivo; procedure, shortened: as §2
# Chain of Albumin (P02768 whole entry): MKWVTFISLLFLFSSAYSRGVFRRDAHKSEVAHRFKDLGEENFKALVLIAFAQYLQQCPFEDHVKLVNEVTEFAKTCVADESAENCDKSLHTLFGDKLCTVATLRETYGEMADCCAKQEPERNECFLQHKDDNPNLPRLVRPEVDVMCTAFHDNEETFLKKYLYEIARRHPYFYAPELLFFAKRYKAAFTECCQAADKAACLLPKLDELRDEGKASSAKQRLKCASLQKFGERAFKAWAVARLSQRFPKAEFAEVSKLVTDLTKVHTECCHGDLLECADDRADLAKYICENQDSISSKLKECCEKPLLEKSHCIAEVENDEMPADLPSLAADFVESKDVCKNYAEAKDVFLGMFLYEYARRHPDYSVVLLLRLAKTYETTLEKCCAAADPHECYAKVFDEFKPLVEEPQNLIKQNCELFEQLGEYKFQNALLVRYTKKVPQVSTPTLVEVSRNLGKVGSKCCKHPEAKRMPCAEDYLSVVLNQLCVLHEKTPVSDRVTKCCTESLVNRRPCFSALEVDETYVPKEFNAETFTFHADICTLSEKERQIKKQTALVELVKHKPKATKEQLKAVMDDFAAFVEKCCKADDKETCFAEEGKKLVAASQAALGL
structure (smiles),measurement,setting,value
COC(=O)N[C@H](C(=O)N[C@@H](Cc1ccccc1)[C@@H](O)CN(Cc1ccc(-c2ccccn2)cc1)NC(=O)[C@@H](NC(=O)OC)C(C)(C)C)C(C)(C)C [ATAZANAVIR],Activity,Albumin,21.3%
same,Activity,[1],31.1%
same,CL/F,[2],130 mL/min
same,CL/F,[3],222 mL/min
same,Vd/F,[4],78.2 L
same,Vd/F,[5],79.7 L
same,ka,Homo sapiens [6],0.75 h⁻¹
same,ka,Homo sapiens [7],0.73 h⁻¹
same,half-life,[8],9 h
same,half-life,[9],9 h
same,AUC,[10],49600 ng·h/mL
same,AUC,[11],49600 ng·h/mL
same,half-life,[12],7.8 h
same,half-life,[13],7.8 h
same,AUC,[14],47400 ng·h/mL
same,AUC,[15],47400 ng·h/mL
